# Laboratory results as given in ChEMBL document CHEMBL4680297, “Design, synthesis, and evaluation of substrate - analogue inhibitors of Trypanosoma cruzi ribose 5-phosphate isomerase type B” (Bioorg Med Chem Lett, 2021).
# Active and inactive are the calls of the source. The calls are words filed in the database; no cut-off is given here.
# How the values were obtained:
# [1] = system: Trypanosoma cruzi; experiment: Inhibition of Trypanosoma cruzi Ribose 5-phosphate isomerase type B assessed as residual activity at 0.2 mM using ribose 5-phosphate as substrate relative to control
# Summary of the method: (§1)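 TcRPI-B activity on R5P, measured by coupled enzyme assay (TcRPE-1 first coupling enzyme), with compound at 0.2, 0.5, 1.0 or 2.0 mM, as % of control activity. Mean of three independent determinations ± SEM.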
# [2] = system: Trypanosoma cruzi; experiment: Inhibition of Trypanosoma cruzi Ribose 5-phosphate isomerase type B assessed as residual activity at 0.5 mM using ribose 5-phosphate as substrate relative to control; summary of the method: as §1
# [3] = system: Trypanosoma cruzi; experiment: Inhibition of Trypanosoma cruzi Ribose 5-phosphate isomerase type B assessed as residual activity at 1 mM using ribose 5-phosphate as substrate relative to control; summary of the method: as §1
# [4] = system: Trypanosoma cruzi; experiment: Inhibition of Trypanosoma cruzi Ribose 5-phosphate isomerase type B assessed as residual activity at 2 mM using ribose 5-phosphate as substrate relative to control; summary of the method: as §1
# [5] = system: Trypanosoma cruzi; experiment: Inhibition of Trypanosoma cruzi RPE1 assessed as residual activity at 0.2 mM relative to control
# Summary of the method: (§2)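 TcRPE-1 (first enzyme of the coupled RPI assay) activity measured with compound at 0.2, 0.5, 1.0 or 2.0 mM, as % of uninhibited activity. Mean of three independent determinations ± SEM.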
# [6] = system: Trypanosoma cruzi; experiment: Inhibition of Trypanosoma cruzi RPE1 assessed as residual activity at 0.5 mM relative to control; summary of the method: as §2
# [7] = system: Trypanosoma cruzi; experiment: Inhibition of Trypanosoma cruzi RPE1 assessed as residual activity at 1 mM relative to control; summary of the method: as §2
# [8] = system: Trypanosoma cruzi; experiment: Inhibition of Trypanosoma cruzi RPE1 assessed as residual activity at 2 mM relative to control; summary of the method: as §2
# [9] = system: NIH3T3; experiment: Cytotoxicity against mouse NIH/3T3 cells; format: cell-based
# [10] = Competitive inhibition of Trypanosoma cruzi Ribose 5-phosphate isomerase type B using varying levels of ribose 5-phosphate as substrate by Dixon plot analysis
# Summary of the method: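 Coupled assay with TcRPE-1 as first coupling enzyme. Inhibitor at 0, 10, 20, 40, 60 and 80 μM, R5P at 0.4, 0.8 and 2 mM. Ki taken from the x-axis intersection of Dixon plots (1/V vs [inhibitor]). Inhibition type assigned from parallel [R5P]/V vs [inhibitor] lines (Cornish-Bowden). Mean of four independent experiments.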
# [11] = system: Trypanosoma cruzi; experiment: Binding affinity to Trypanosoma cruzi Ribose 5-phosphate isomerase type B assessed as covalent bond formation between compound and protein Cys69 residue by trypsin digestion based LC-MS/MS analysis
# Summary of the method: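 TcRPI-B incubated intact with inhibitor for 30 min, then digested with trypsin to map cysteine modification.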
# [12] = system: Trypanosoma cruzi; experiment: Trypanocidal activity against Trypanosoma cruzi trypomastigotes expressing beta galactosidase infected in NIH/3T3 cells assessed as parasite growth inhibition by reporter assay; format: functional, organism-based; conditions: NIH3T3
# Summary of the method: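 Tulahuen strain expressing β-galactosidase. Trypomastigotes added to NIH-3T3 fibroblasts together with compound, up to 50 μM, covering infection and intracellular amastigote growth. β-Galactosidase activity taken as parasite viability. IC50 from dose-response fits, in triplicate. Amphotericin B positive control.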
# [13] = system: Trypanosoma cruzi; experiment: Trypanocidal activity against Trypanosoma cruzi trypomastigotes expressing beta galactosidase infected in NIH/3T3 cells assessed as parasite growth inhibition at up to 50 uM by reporter assay; conditions: dose microM <=50
# [14] = Inhibition of Trypanosoma cruzi Ribose 5-phosphate isomerase type B expressed in Escherichia coli BL21 codon plus (DE3) using ribose 5-phosphate as substrate
# [15] = Competitive inhibition of recombinant poly-His-tagged Trypanosoma cruzi Ribose 5-phosphate isomerase type B expressed in Escherichia coli BL21 codon plus (DE3) using ribose 5-phosphate as substrate
# Summary of the method: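 Coupled spectrophotometric RPI assay, with T. cruzi ribulose 5-phosphate epimerase (TcRPE-1) as the first coupling enzyme. Inhibitor was tested at 0, 10, 20, 40, 60 and 80 μM, each at R5P 0.4, 0.8 and 2 mM. Ki came from Dixon plots (1/V vs [inhibitor]), as the X-axis intersection of the three lines. Inhibition type was assigned from [R5P]/V vs [inhibitor] plots (Cornish-Bowden). Mean of four independent experiments.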
SMILES,Activity [1] [%],Activity [2] [%],Activity [3] [%],Activity [4] [%],Activity [5] [%],Activity [6] [%],Activity [7] [%],Activity [8] [%],Activity [9],Ki [10] [µM],Activity [11],IC50 [12] [µM],Activity [13],Ki [14] [µM],Ki [15] [µM]
O=C(CCl)NCCOP(=O)(O)O,107,105,98.5,83.7,100,103,95.5,82.6,Non-Toxic,,,,,,
O=C(CI)NCCOP(=O)(O)O,25.2,7.5,1.2,0,89.5,89.5,103,57.4,Non-Toxic,5.5,Active,17.4,,,
O=C(Cc1ccccc1)NCCOP(=O)(O)O,98.1,97.4,95.3,89.2,100,91.9,87.4,85.9,Non-Toxic,,,,inactive,,
O=C[C@H](O)[C@H](O)[C@H](O)[C@H](O)COP(=O)(O)O,,,,,,,,,,,,,,15000,
O=C(CBr)NCCOP(=O)(O)O,78.5,62.7,41.3,18.3,91.1,85.8,77.3,65.1,Non-Toxic,,,,inactive,,
C[C@@H]1[C@H](O)[C@@H](C)/C=C/C=C/C=C/C=C/C=C/C=C/C=C/[C@H](O[C@@H]2O[C@H](C)[C@@H](O)[C@H](N)[C@@H]2O)C[C@@H]2O[C@](O)(C[C@@H](O)C[C@@H](O)[C@H](O)CC[C@@H](O)C[C@@H](O)CC(=O)O[C@H]1C)C[C@H](O)[C@H]2C(=O)O [AMPHOTERICIN B],,,,,,,,,,,,0.23,,,
O=C(NO)[C@H](O)[C@H](O)COP(=O)(O)O,,,,,,,,,,,,,,,1200
O=C(CF)NCCOP(=O)(O)O,,2040,,,111,103,93.2,83.5,Non-Toxic,,,,inactive,,
